{"source": "ChEMBL document CHEMBL4130578", "about": "“Synthesis, biological evaluation and structure-activity relationship studies of hederacolchiside E and its derivatives as potential anti-Alzheimer agents” (Eur J Med Chem, 2018)", "key": {"PC-12 [1]": {"system": "PC-12", "test": "Cytoprotection against amyloid beta (1 to 42)-induced cell injury in rat PC12 cells assessed as cell viability at 10 uM preincubated for 12 hrs followed by amyloid beta (1 to 42) addition measured after 12 hrs by MTT assay (reference value: 55.3 +/- 1.5%)", "type": "functional", "settings": "read-out: Activity"}, "PC-12 [2]": {"system": "PC-12", "test": "Cytoprotection against amyloid beta (1 to 42)-induced cell injury in rat PC12 cells assessed as cell viability at 50 uM preincubated for 12 hrs followed by amyloid beta (1 to 42) addition measured after 12 hrs by MTT assay (reference value: 55.3 +/- 1.5%)", "type": "functional", "settings": "read-out: Activity"}, "PC-12 [3]": {"system": "PC-12", "test": "Cytoprotection against H2O2-induced cell injury in rat PC12 cells assessed as increase in cell viability preincubated for 12 hrs followed by H2O2 addition measured after 12 hrs by MTT assay", "type": "functional, cell-based", "procedure,_shortened": "(§1)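 PC12 cells grown in RPMI-1640 with 15% FBS and penicillin/streptomycin, subcultured every 2 days and cultured 8 days before use. Cells seeded at 1 × 10^4/well, after 12 h pretreated with compound 12 h, then exposed to 200 µM H2O2 for 12 h. MTT added for 4 h, formazan dissolved in DMSO, OD 490 nm read. Viability given as % of untreated control, mean ± SD, n = 3, ANOVA with Dunnett's test.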"}, "PC-12 [4]": {"system": "PC-12", "test": "Cytoprotection against amyloid beta (1 to 42)-induced damage in rat PC12 cells assessed as reduction in intracellular MDA level preincubated with cells followed by amyloid beta (1 to 42) addition measured after 24 hrs by TBA assay", "type": "functional, cell-based", "procedure,_shortened": "(§2)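 For the MDA readout, PC12 cells were given 40 µM Aβ1-42 for 24 h with or without compound (10, 50, 100 µM). Samples were mixed with two volumes of TBA reagent (0.375% TBA, 15% trichloroacetic acid, 0.1 mM EDTA) and heated at 95 °C for 40 min. After cooling and centrifugation at 3000 × g for 10 min, supernatant A532 was read. Mean ± SD, n = 3.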"}, "PC-12 [5]": {"system": "PC-12", "test": "Cytoprotection against amyloid beta (1 to 42)-induced cell injury in rat PC12 cells assessed as cell viability at 100 uM preincubated for 12 hrs followed by amyloid beta (1 to 42) addition measured after 12 hrs by MTT assay (reference value: 55.3 +/- 1.5%)", "type": "functional", "settings": "read-out: Activity"}, "PC-12 [6]": {"system": "PC-12", "test": "Cytoprotection against amyloid beta (1 to 42)-induced oxidative damage in rat PC12 cells assessed as intracellular ROS level at 100 uM preincubated with cells followed by amyloid beta (1 to 42) addition measured after 24 hrs by DCFH-DA staining based flow cytometry (reference value: 51.4%)", "type": "functional"}, "PC-12 [7]": {"system": "PC-12", "test": "Cytoprotection against amyloid beta (1 to 42)-induced oxidative damage in rat PC12 cells assessed as intracellular ROS level at 10 uM preincubated with cells followed by amyloid beta (1 to 42) addition measured after 24 hrs by DCFH-DA staining based flow cytometry (reference value: 51.4%)", "type": "functional"}, "PC-12 [8]": {"system": "PC-12", "test": "Cytotoxicity against rat PC12 cells assessed as decrease in cell viability at 50 uM after 12 hrs by MTT assay", "type": "cell-based", "settings": "pc-12, 12 h"}, "PC-12 [9]": {"system": "PC-12", "test": "Cytoprotection against amyloid beta (1 to 42)-induced damage in rat PC12 cells assessed as intracellular MDA level at 10 uM preincubated with cells followed by amyloid beta (1 to 42) addition measured after 24 hrs by TBA assay", "type": "functional", "procedure,_shortened": "as §2"}, "PC-12 [10]": {"system": "PC-12", "test": "Cytoprotection against amyloid beta (1 to 42)-induced damage in rat PC12 cells assessed as intracellular MDA level at 50 uM preincubated with cells followed by amyloid beta (1 to 42) addition measured after 24 hrs by TBA assay", "type": "functional", "procedure,_shortened": "as §2"}, "PC-12 [11]": {"system": "PC-12", "test": "Cytoprotection against amyloid beta (1 to 42)-induced damage in rat PC12 cells assessed as intracellular MDA level at 100 uM preincubated with cells followed by amyloid beta (1 to 42) addition measured after 24 hrs by TBA assay", "type": "functional", "procedure,_shortened": "as §2"}, "PC-12 [12]": {"system": "PC-12", "test": "Cytoprotection against amyloid beta (1 to 42)-induced toxicity in rat PC12 cells assessed as LDH release at 10 uM preincubated with cells followed by amyloid beta (1 to 42) addition measured after 24 hrs by LDH assay (reference value: 153%)", "type": "functional"}, "PC-12 [13]": {"system": "PC-12", "test": "Cytoprotection against amyloid beta (1 to 42)-induced toxicity in rat PC12 cells assessed as LDH release at 100 uM preincubated with cells followed by amyloid beta (1 to 42) addition measured after 24 hrs by LDH assay (reference value: 153%)", "type": "functional"}, "PC-12 [14]": {"system": "PC-12", "test": "Cytoprotection against H2O2-induced cell injury in rat PC12 cells assessed as increase in cell viability at 1 to 10 uM preincubated for 12 hrs followed by H2O2 addition measured after 12 hrs by MTT assay", "type": "functional, cell-based", "procedure,_shortened": "as §1"}, "PC-12 [15]": {"system": "PC-12", "test": "Cytoprotection against amyloid beta (1 to 42)-induced oxidative damage in rat PC12 cells assessed as reduction in intracellular ROS level preincubated with cells followed by amyloid beta (1 to 42) addition measured after 24 hrs by DCFH-DA staining based flow cytometry", "type": "functional, cell-based"}, "PC-12 [16]": {"system": "PC-12", "test": "Cytoprotection against amyloid beta (1 to 42)-induced toxicity in rat PC12 cells assessed as LDH release at 50 uM preincubated with cells followed by amyloid beta (1 to 42) addition measured after 24 hrs by LDH assay (reference value: 153%)", "type": "functional"}, "PC-12 [17]": {"system": "PC-12", "test": "Cytoprotection against amyloid beta (1 to 42)-induced oxidative damage in rat PC12 cells assessed as intracellular ROS level at 50 uM preincubated with cells followed by amyloid beta (1 to 42) addition measured after 24 hrs by DCFH-DA staining based flow cytometry (reference value: 51.4%)", "type": "functional"}}, "note": "Calls of active or inactive are those of the source. No cut-off for these calls is given here."}
{"smiles": "C[C@@H]1O[C@@H](O[C@H]2[C@H](O[C@H]3CC[C@]4(C)[C@H]5CC=C6[C@@H]7CC(C)(C)CC[C@]7(C(=O)O[C@@H]7O[C@H](CO[C@@H]8O[C@H](CO)[C@@H](O[C@@H]9O[C@@H](C)[C@H](O)[C@@H](O)[C@H]9O)[C@H](O)[C@H]8O)[C@@H](O)[C@H](O)[C@H]7O)CC[C@@]6(C)[C@]5(C)CC[C@H]4C3(C)C)OC[C@H](O[C@@H]3O[C@H](CO)[C@H](O)[C@H](O)[C@H]3O)[C@@H]2O)[C@H](O)[C@H](O)[C@H]1O", "values": [{"measurement": "viability at 10 µM", "setting": "PC-12 [1]", "value": 52.6, "unit": "%"}, {"measurement": "viability at 50 µM", "setting": "PC-12 [2]", "value": 58.6, "unit": "%"}, {"measurement": "Activity", "setting": "PC-12 [3]", "value": "Dose-dependent effect"}]}
{"smiles": "C[C@@H]1O[C@@H](O[C@H]2[C@H](O[C@H]3CC[C@]4(C)[C@H]5CC=C6[C@@H]7CC(C)(C)CC[C@]7(C(=O)O[C@@H]7O[C@H](CO[C@@H]8O[C@H](CO)[C@@H](O[C@@H]9O[C@@H](C)[C@H](O)[C@@H](O)[C@H]9O)[C@H](O)[C@H]8O)[C@@H](O)[C@H](O)[C@H]7O)CC[C@@]6(C)[C@]5(C)CC[C@H]4C3(C)C)OC[C@H](O[C@@H]3O[C@H](CO)[C@@H](O)[C@H]3O)[C@@H]2O)[C@H](O)[C@H](O)[C@H]1O", "values": [{"measurement": "viability at 10 µM", "setting": "PC-12 [1]", "value": 58.5, "unit": "%"}, {"measurement": "viability at 50 µM", "setting": "PC-12 [2]", "value": 57.9, "unit": "%"}, {"measurement": "Activity", "setting": "PC-12 [3]", "value": "Dose-dependent effect"}]}
{"smiles": "C[C@@H]1O[C@@H](O[C@H]2[C@H](O)[C@@H](O)[C@H](OC[C@H]3O[C@@H](OC(=O)[C@]45CCC(C)(C)C[C@H]4C4=CC[C@@H]6[C@@]7(C)CC[C@H](O[C@@H]8OC[C@H](O)[C@H](O)[C@H]8O)C(C)(C)[C@@H]7CC[C@@]6(C)[C@]4(C)CC5)[C@H](O)[C@@H](O)[C@@H]3O)O[C@@H]2CO)[C@H](O)[C@H](O)[C@H]1O", "note": "[CIWUJIANOSIDE C3]", "values": [{"measurement": "Activity", "setting": "PC-12 [4]", "value": "Dose-dependent effect"}, {"measurement": "viability at 100 µM", "setting": "PC-12 [5]", "value": 79.1, "unit": "%"}, {"measurement": "Activity", "setting": "PC-12 [6]", "value": 20.6, "unit": "%"}, {"measurement": "viability at 10 µM", "setting": "PC-12 [1]", "value": 55.9, "unit": "%"}, {"measurement": "Activity", "setting": "PC-12 [7]", "value": 45, "unit": "%"}, {"measurement": "Activity", "setting": "PC-12 [8]", "value": "Toxic"}, {"measurement": "Activity", "setting": "PC-12 [9]", "value": 2, "unit": "nmol/mL"}, {"measurement": "viability at 50 µM", "setting": "PC-12 [2]", "value": 69.9, "unit": "%"}, {"measurement": "Activity", "setting": "PC-12 [10]", "value": 1.6, "unit": "nmol/mL"}, {"measurement": "Activity", "setting": "PC-12 [11]", "value": 1.2, "unit": "nmol/mL"}, {"measurement": "Activity", "setting": "PC-12 [12]", "value": 143.7, "unit": "%"}, {"measurement": "Activity", "setting": "PC-12 [13]", "value": 126.3, "unit": "%"}, {"measurement": "Activity", "setting": "PC-12 [14]", "value": "Active"}, {"measurement": "Activity", "setting": "PC-12 [15]", "value": "Dose-dependent effect"}, {"measurement": "Activity", "setting": "PC-12 [16]", "value": 134.4, "unit": "%"}, {"measurement": "Activity", "setting": "PC-12 [17]", "value": 30.7, "unit": "%"}]}
{"smiles": "C[C@@H]1O[C@@H](O[C@H]2[C@H](O[C@H]3CC[C@]4(C)[C@H]5CC=C6[C@@H]7CC(C)(C)CC[C@]7(C(=O)O[C@@H]7O[C@H](CO[C@@H]8O[C@H](CO)[C@@H](O[C@@H]9O[C@@H](C)[C@H](O)[C@@H](O)[C@H]9O)[C@H](O)[C@H]8O)[C@@H](O)[C@H](O)[C@H]7O)CC[C@@]6(C)[C@]5(C)CC[C@H]4C3(C)C)OC[C@H](O[C@@H]3OC[C@@H](O)[C@H](O)[C@H]3O)[C@@H]2O)[C@H](O)[C@H](O)[C@H]1O", "values": [{"measurement": "viability at 10 µM", "setting": "PC-12 [1]", "value": 52.7, "unit": "%"}, {"measurement": "viability at 50 µM", "setting": "PC-12 [2]", "value": 55.7, "unit": "%"}, {"measurement": "Activity", "setting": "PC-12 [3]", "value": "Dose-dependent effect"}]}
{"smiles": "C[C@@H]1O[C@@H](O[C@H]2[C@H](O[C@H]3CC[C@]4(C)[C@H]5CC=C6[C@@H]7CC(C)(C)CC[C@]7(C(=O)O[C@@H]7O[C@H](CO[C@@H]8O[C@H](CO)[C@@H](O[C@@H]9O[C@@H](C)[C@H](O)[C@@H](O)[C@H]9O)[C@H](O)[C@H]8O)[C@@H](O)[C@H](O)[C@H]7O)CC[C@@]6(C)[C@]5(C)CC[C@H]4C3(C)C)OC[C@H](O)[C@@H]2O)[C@H](O)[C@H](O)[C@H]1O", "note": "[HEDERASAPONIN B]", "values": [{"measurement": "viability at 10 µM", "setting": "PC-12 [1]", "value": 54.3, "unit": "%"}, {"measurement": "Activity", "setting": "PC-12 [8]", "value": "Toxic"}, {"measurement": "viability at 50 µM", "setting": "PC-12 [2]", "value": 60.3, "unit": "%"}, {"measurement": "Activity", "setting": "PC-12 [14]", "value": "Active"}]}
